Experiment: Toxicity liver stage against HepG2, at 10uM
Type: cell-based
Set-up: test concentration 10 uM, cell line HepG2-A16-CD81EGFP
Conditions: human, HepG2-A16-CD81EGFP cells; read-out: INHIBITION
Outline: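 Uninfected HepG2-A16-CD81EGFP cells, 3 × 10^3 per well, 1536-well, plated on prespotted compound at 10 μM final, parasite-free screening media added to match infected plates; puromycin 10 μM positive, DMSO 0.5% negative; run in parallel with 48 h PbLuc assay at 37 °C, 5% CO2; viability by CellTiter-Glo luminescence, normalized to controls.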

Row | SMILES | cytotoxicity at 10 µM [%]
1 | COCC(=O)N[C@H](C)c1c(-c2ccc(Cl)cc2)noc1C(=O)O | 1.05
2 | CC1=C[C@@H](CC#N)[C@H](C(C)C)C[C@H]1CC(=O)N1CCN(CCO)CC1 | 4.62
3 | CCc1c(C)nc2n(c1=O)CC(C(=O)Nc1ncccc1C)CS2 (stereo unspecified) | 7.14
4 | O=S(=O)(NCCn1ccc(-c2ccccn2)n1)C1CC1 | -1.04
5 | CC(=O)N1CCCC2(CCN(C(=O)c3nccnc3N)CC2)C1 | 3.47
6 | C[C@H]1C[C@H]2CN(S(=O)(=O)c3ccc(F)cc3)CC[C@@H]2O1 | 2.97
7 | O=C(NC[C@H]1OC[C@@H]2CCN(c3ccccn3)C[C@@H]21)c1ccco1 | 1.32
8 | CS(=O)(=O)N1CCCC12CCCN(C(=O)c1ccc3c(c1)OCO3)C2 (stereo unspecified) | -144
9 | Cc1nocc1C(=O)N1CCc2c(CN(C)C)nn(C)c2C1 | -0.567
10 | CC(C)CNC(=O)c1nc2c(s1)CCN(C(=O)c1ccc(Cl)cc1)CC2 | 7.4
11 | C[C@H]1C[C@@H]2CCN(C(=O)c3ccccn3)C[C@H]2O1 | 4.17
12 | C[C@@H]1C[C@H]2CN(C(=O)c3ccncn3)C[C@H]2O1 | 0.748
13 | CC(C)CC(=O)N1CC[C@H]2C[C@H](c3nccs3)O[C@@H]2C1 | -0.966
14 | O=C(c1cc(-n2cnnn2)ccc1Cl)N1CCCCCC1 | 5.56
15 | O=C(Cn1ccc2c(Cl)cccc21)N1CCCC1 | 0.583
16 | CC(C)CN1CCCC2(CCN(C(=O)c3cnccn3)C2)C1 (stereo unspecified) | 2.39
17 | CCN(CC)CCNC(=O)c1ccn(COc2cc(C)cc(C)c2)n1 | 4.36
18 | CC(=O)N1CCC(c2c(CN(C)C)cnc3cc(C)nn23)CC1 | 2.54
19 | Cc1noc(C)c1CC(=O)N1CCCC(Cc2ccccn2)C1 (stereo unspecified) | 4.75
20 | CC(C)CC(=O)N1CCCC1c1cc(CO)[nH]n1 (stereo unspecified) | 3.05
21 | CC(=O)N1CCc2nc(C3CCN(c4ncccn4)C3)ncc2C1 (stereo unspecified) | -30

Row | SMILES | cytotoxicity at 10 µM [%]
22 | CCc1cc(C(=O)N2CCC(O)(Cn3ccc4ccncc43)CC2)no1 | -18.7
23 | COCCC(=O)N1CCC(c2nc(O)cc(-c3ccncc3)n2)C1 (stereo unspecified) | -25
24 | CN(C)CC(=O)N1CC(c2nn(C)c3nccnc23)C1 | -6.26
25 | O=C(c1ccccc1)N1CC2(CCNC2)OCc2ccccc21 (stereo unspecified) | 13
26 | NC(=O)CS(=O)(=O)Cc1csc(-c2ccc(F)cc2)n1 | -4.95
27 | CN(CC(N)=O)Cc1csc(-c2ccc(F)cc2)n1 | 2.5
28 | CC(NCc1cccn1C)c1noc(-c2ccc(Cl)cc2)n1 (stereo unspecified) | 5.07
29 | COc1cccc(CNCCc2cccc(C(N)=O)c2)c1 | 9.83
30 | CCOc1ccc(NC(=O)c2cc(C)c(C)o2)cc1CO | 3.78
31 | CCC(C#N)NC(=O)CCNC(=O)C(C)(C)C (stereo unspecified) | -1.55
32 | CS(=O)(=O)NCCNC(=O)c1ccc(OCc2ccccc2)nc1 | 4.43
33 | CC(C)N(CC(=O)Nc1cccc(C(=O)N(C)C)c1)C1CC1 | -4.81
34 | COc1cccc(COCC(=O)NC(C(N)=O)c2ccccc2F)c1 (stereo unspecified) | -4.55
35 | Cc1cnn(CCC(=O)NS(=O)(=O)N2CCc3ccccc32)c1 | 4.72
36 | O=C(Nc1cccc(F)c1)N1CCN(Cc2noc(C3CC3)n2)CC1 | 3.8
37 | CC(=O)N(C)CC(=O)NC1(c2ccc(F)cc2)CCCC1 | 0.747
38 | CN(CC(O)COc1ccc(C(F)(F)F)cc1)C(=O)Nc1nncs1 (stereo unspecified) | -11.1
39 | Cc1nnc2n1CCN(c1nn3cc(C(C)(C)C)nc3s1)C2 | -0.903
40 | CCC(CNC(=O)c1nc(=O)[nH][nH]1)Oc1ccccc1C(F)(F)F (stereo unspecified) | 1.45
41 | O=c1oc(-c2ccc(F)cc2)nn1CCc1ccccn1 | -5.65
42 | COC(=O)N1CCCC(C(=O)Nc2nc(C)c(SC)s2)C1 (stereo unspecified) | 11.1

Row | SMILES | cytotoxicity at 10 µM [%]
43 | O=C(c1ccccn1)N(CCO)Cc1cc(Br)ccc1F | 9.91
44 | COC(=O)c1ccc(Cl)c(CN(C)Cc2ncnn2C)c1 | -7.81
45 | c1cnn(CCNCc2cnc(N3CCCC3)nc2)c1 | -9.46
46 | Cc1ccc(NS(=O)(=O)c2cc(C(=O)O)oc2C)c(Br)c1 | 1.83
47 | CN(C)C(=O)c1cc(NC(=O)N2CCCC(C(F)(F)F)C2)ccn1 (stereo unspecified) | -3.58
48 | Cn1cc(CNCCn2cccn2)c(-c2cccnc2)n1 | -2.34
49 | Cc1cc(CN2C[C@@H]3COC[C@]3(CNC(=O)c3ccno3)C2)no1 | 1.18
50 | Cc1cnc(N(C)CCCc2cnn(C)c2)nc1N(C)C | 2.03
51 | CC1(C)Cc2nc(C(C)(C)C)ncc2C(NC(=O)Cc2nnn[nH]2)C1 (stereo unspecified) | -3.67
52 | CCN(Cc1ccc(-c2ccccn2)cc1)C1CCS(=O)(=O)C1 (stereo unspecified) | -9.25
53 | CCNc1ncc(C2CC(=O)Nc3c2cnn3Cc2ccncc2)cn1 (stereo unspecified) | -6.87
54 | CN1CCC(N(C)CCC(=O)N2CCN(Cc3cccc(F)c3)CC2)C1 (stereo unspecified) | -3.41
55 | COc1ccc(C(C(=O)O)N2CCC(Cn3cccn3)CC2)cc1F (stereo unspecified) | 1.81
56 | COCCNc1nc2c(c(NCc3cnc(C)c(C)c3)n1)CCNCC2 | -1.22
57 | CC(O)CCn1ccc2[nH]c(=O)c(C#N)cc2c1=O (stereo unspecified) | 5.66
58 | CSc1ccc(CN(CCO)C(=O)CCc2cccc(F)c2)cc1 | 2.93
59 | CC1(C)CN(c2cc(C3CC3)ncn2)C[C@]1(C)O | 1.4
60 | CC(C)n1ccc(CN2CCN(c3cc(NC4CC4)nc(N)n3)CC2)c1 | -1.45
61 | COCCN(Cc1ccc(OC)nc1)Cc1cccs1 | -7.28
62 | Cn1nccc1C(=O)N1CCOC(Cc2cccc(C(F)(F)F)c2)C1 (stereo unspecified) | 5.52
63 | Cc1cnn(CCNCC(=O)NCCOc2ccc(Cl)cc2)c1 | -11.8

Row | SMILES | cytotoxicity at 10 µM [%]
64 | Cc1cc(C(=O)N2CCOC(c3nc(C(C)C)n[nH]3)C2)c(C)s1 (stereo unspecified) | -5.72
65 | Cc1ncc2c(n1)CN(CC(=O)Nc1cc(C)on1)CC2 | -12.4
66 | O=C(NCc1csc(Br)c1)N1CCC(O)CC1 | -11.8
67 | CN1CC(C(=O)NCc2ccnc(-n3cccn3)c2)CC1=O (stereo unspecified) | -0.867
68 | O=C(Cc1cn2ccsc2n1)N1CCCC(n2cccn2)C1 (stereo unspecified) | -13.6
69 | CC(C)C(C)(C#N)NC(=O)CN1CCC(c2ccnn2CCO)CC1 (stereo unspecified) | -4.95
70 | CCOc1ccnc(N2CCN(C(=O)c3cc[nH]n3)CC2)n1 | 8.82
71 | Cc1cc(CN2CCN(CC(O)c3ccc4c(c3)OCO4)CC2)no1 (stereo unspecified) | -7.82
72 | Cc1nc(C)n(CC2CN(CCOCC(F)(F)F)CCO2)n1 (stereo unspecified) | -1.95
73 | Cc1cc(NC(=O)NCc2cccnc2OC(C)C)n(C)n1 | 3.2
74 | Cc1ncsc1CN1Cc2cnn(C)c2C(COCC2CC2)C1 (stereo unspecified) | 3.04
75 | O=C(NCc1cncc2c1CCN(CC1CCOC1)C2)c1ccno1 (stereo unspecified) | 13
76 | c1cncc(CO[C@H]2CO[C@@]3(CCN(Cc4ccoc4)C3)C2)c1 | -3.24
77 | O=C1COC2(CCN(Cc3ccoc3)CC2)CN1 | -11.3
78 | CN1CCCCC12CCN(c1nncs1)CC2 | 6.89
79 | CNC(=O)CN1CCCC12CCN(C(=O)c1ccsc1)CC2 | 4.87
80 | O=C(N[C@@H]1CN(Cc2cccs2)[C@@H]2COC[C@@H]21)C1CCC1 | 9.34
81 | Cc1cc(CN2CC[C@H]3OCC[C@@]3(C(=O)NCc3ccco3)C2)no1 | 6.73
